For 167 variants, yeast fitness results are on record in the RNAGym collection of RNA variant scans (doi:10.1126/science.aae0568).

Variants at the floor of the assay were thinned out. Where only a bound is given, the exact number is not on record here.

To fix the notation:
B1: tRNA (parent)
chain: GUUCCGUUGGCGUAAUGGUAACGCGUCUCCCUCCUAAGGAGAAGACUGCGGGUUCGAGUCCCGUACGGAACG

The variants in this data set derive from B1. In words: yeast fitness relative to wild type (ratio to wild type); higher = fitter; tRNA-Arg(CCU), competitive growth, 37 C, YPD. In a few lines:
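Variants of the tRNA-Arg(CCU) gene were chemically synthesised with a 3% per-site mutation rate across 69 sites and placed at the native genomic locus in Saccharomyces cerevisiae. Six parallel replicates of the pooled strains were competed in YPD at 37°C for 24 hours, and gene amplicons from the start and end populations were read by 100-nucleotide paired-end sequencing. Darwinian fitness relative to wild type was derived from changes in genotype frequencies. Genotypes required ≥ 100 starting reads, and estimates < 0.5 were set to 0.5.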
U3A C5A A45C G50C U64C: the yeast fitness turned out to be 0.54. The figure for U3C C29G G44C C49G A57C is no more than 0.5. Turning to C5A C60G C61G, the yeast fitness turned out to be 0.544. On to G10A G63C A65G, for which the yeast fitness is no more than 0.5.

Turning to U35A A43G U64C, the yeast fitness is no more than 0.5.

For the variant A15G C30G G63A, the yeast fitness is no more than 0.5. With C5U U7C C46U, the yeast fitness is 0.728. For C33G C34U U53C the value was 0.577; for A20G A40C A42U A43C, no more than 0.5; for C24G A65U G67C, no more than 0.5.

Turning to U3C C31A C49A, the yeast fitness was no more than 0.5. As for C22A C61A, the yeast fitness was 0.611. With A14C C49G A70U, the yeast fitness was no more than 0.5.

Consider C5G G17C, for which the yeast fitness was 0.651. For C27U G41C U53A C62U the value was no more than 0.5; for C4G A15C U26G G41C A69U, no more than 0.5. Take U2G A15G U26C C34U: the yeast fitness turned out to be 0.611.

Consider C31U A42G C55U, for which the yeast fitness came out at 0.511. For U16G A20U C60G the value was no more than 0.5. The figure for C4G G9A is 0.916; for U7G C29G C46U G50U it is no more than 0.5; for A20C C30A C33U C34U C49A C62G it is no more than 0.5. With U28A U64C, the yeast fitness came to 0.834. U19C G25A: the yeast fitness worked out at 0.969.

Take C5A U16A A45G G50A: the yeast fitness stood at 0.529. For U8C A36U the value was 0.647. The figure for C5A G18C A45C G68A A70G is no more than 0.5; for A36U C55G U64G it is no more than 0.5. The figure for U3A G41C C66A is 0.527.

On to C55U U64A C66A, for which the yeast fitness was no more than 0.5.

Consider C22A C24U C30U C31G, for which the yeast fitness amounted to 0.531.

Take A14C C29U C30G C31A C34A G52C: the yeast fitness is no more than 0.5. For G9C C29U C49A C61U the value was no more than 0.5; for C31U U53G, 0.644. For C11U A15U G38A G56A the value was no more than 0.5; for C61U A69C, 0.882. On to U3C A45C C49U, for which the yeast fitness stood at 0.712. For C24U C55G the value was 0.638; for U7C A15U C34A G39C A40C G56C C61G C62G G68C, no more than 0.5. For G63A A69C the value was 0.941; for C29G G63A, 0.646; for G12C U32G C33G G67C, no more than 0.5. For the variant U19A C29U G67C A69G, the yeast fitness is no more than 0.5. For U7G A21G U26C C31A G38C the value was no more than 0.5; for C11G C31G A36U, no more than 0.5. In the case of U3G G63A, the yeast fitness came out at 0.849. The figure for C24G A45U U54A is no more than 0.5.

On to A14C C24U A40U C55G, for which the yeast fitness is no more than 0.5. As to C4A U19G U35C U53C, the yeast fitness is no more than 0.5. For G6A A20C C29A G44C the value was no more than 0.5; for G56U A69C, 0.717. For A14C C46G C62U C66U the value was no more than 0.5; for U16A A20C, 1.02; for A36G A37U C55G, 0.69. Turning to G17A C22G C29U G51C C55G, the yeast fitness is no more than 0.5. For U3G C11A G23C G52C the value was no more than 0.5; for C5U C33U A45G C61U, no more than 0.5.

G18A U59A: the yeast fitness was found to be 0.76. In the case of C4G C11A C31U A40C, the yeast fitness is no more than 0.5. With U2A A40U, the yeast fitness came to 0.796. For A40U A45U C49U the value was 0.63; for A21G C33G C34G, 0.547. Turning to C29A A57U C60G, the yeast fitness was no more than 0.5.

Take C11G C24G C27A U28C G67A: the yeast fitness was no more than 0.5.

As to C5G U7G G23C C31U C49U, the yeast fitness was no more than 0.5.

For C4U G9C C29G C34G C60G, the yeast fitness is no more than 0.5. Consider C49U A69U, for which the yeast fitness came to 1.01.

For C27G C30G C31U A42G U54C, the yeast fitness was no more than 0.5. For G10A A21U C33A G68C the value was 0.607; for U13A C33G U54A U59A G67A, 0.504.

A15G C30G C31A C66U: the yeast fitness was no more than 0.5. As for A21U C30A, the yeast fitness stood at 0.757. The figure for G12A U35C G41A G51C is no more than 0.5. For C62A A70C the value was 0.955; for C22G C33G, 0.685; for C5U U35C, 0.811.

As for A20G A57G C62U A69G, the yeast fitness was found to be 0.772. The figure for U2A C27A C49G A57U C66U is 0.639; for C5U C30G C55G it is no more than 0.5; for C22U A40G A43U C46G C49G C62U it is 0.531. For G25C C33U C49A U53A G67A the value was no more than 0.5; for C22A A36G, 0.8; for G6A C29G U32C, 0.548. For U19C G50A G56A the value was 0.749. On to A15C U16A A21G U26A C30U C61A A69U, for which the yeast fitness amounted to 0.575. For A20G G48C the value was 1; for A14G A57C, 0.555. Regarding C30A A42U C55G, the yeast fitness was no more than 0.5. U2A C11G U19C C60U: the yeast fitness is no more than 0.5. Take C5U C30A U53A C62U: the yeast fitness was 0.659. On to G48A A69U, for which the yeast fitness turned out to be 0.961. For C4A G17A G41A U54A A57C the value was no more than 0.5. For U35C G41A A45U the value was 0.664; for C4U A37G G39C C61U, no more than 0.5; for U7A U16C A65U, 0.688. The figure for C5A A20C C29U C34A C46A G50A A57U C66U is no more than 0.5; for U26C C31U A43G G63A it is 0.611. Consider U3C U13C C24U G52A G68U, for which the yeast fitness was no more than 0.5. The figure for G23C A37U C46G is no more than 0.5. Consider A20G C46G C49G, for which the yeast fitness was 0.565. For C4A C29U G67A A70U the value was no more than 0.5.

C4U C11A G12A U28C G44C: the yeast fitness is no more than 0.5. For A45U U47A the value was 0.786; for G25U C60G, no more than 0.5. The figure for C31U A40C G56C is no more than 0.5.

On to G10A G18C A20U C30A, for which the yeast fitness was no more than 0.5.

Consider U35A A69C A70C, for which the yeast fitness is 0.535. For G6A C30U U35C, the yeast fitness is no more than 0.5. The figure for G9A C22U C30G C61U is no more than 0.5. The figure for G6A C24U C49A is no more than 0.5; for G10C C31G A70U it is 0.569; for G12C C24U C49U C55U G68C it is no more than 0.5. For U2G C11G C66U the value was no more than 0.5; for C11U G23C G41A C62A, no more than 0.5. In the case of C4G C30A C34U A37G, the yeast fitness is no more than 0.5.

As for C11A G48A U54A, the yeast fitness turned out to be 0.584. On to G23A A40G A45C, for which the yeast fitness is no more than 0.5. The figure for C4U A57U C61U is 0.605; for U35A A42G A43C it is 0.581. The figure for G9C A40U G41A is no more than 0.5.

For C4U C11G C22G C62U, the yeast fitness was no more than 0.5.

As to G12C C66A, the yeast fitness is 0.676. The figure for C5A C33G C34A A40C C55U A65C is no more than 0.5; for C4G G17A A40G it is no more than 0.5. With C31U A42G, the yeast fitness amounted to 0.73. Take C55A U64C: the yeast fitness turned out to be 0.623. For G10C G17A A20U, the yeast fitness is no more than 0.5. On to C5U A37C C46U U53C, for which the yeast fitness was no more than 0.5. Take C22A G25A U64A: the yeast fitness amounted to 0.629. Regarding U7G G10C G44C A69U, the yeast fitness came to 0.617. Turning to C33U A43U C49G G50C C61U U64C C66U, the yeast fitness is no more than 0.5. Regarding C61G G67U, the yeast fitness came out at 0.61.

As for A21G C55A, the yeast fitness worked out at 0.641. For A21G A45C C49U C55U the value was 0.531; for G10A C29A C34G A43C C60G, 0.663. Regarding C5U C33G G56C A69U, the yeast fitness was no more than 0.5. As for G38C G41C A42G A65G, the yeast fitness was 0.503. For G25C U28A G51A the value was 0.604; for C27G G44C A45G, 0.53. As to C5U G17C C24G G38C, the yeast fitness amounted to 0.609. For G10C G50A the value was 0.76; for G38C C61G C66U A69U, no more than 0.5; for C22A A40G C60G A70G, no more than 0.5. On to C5A C27U C31G A43C C49G G52C U59A, for which the yeast fitness was no more than 0.5.

Take U16G C29G C49G A65U: the yeast fitness is no more than 0.5.

In the case of C5A C33G C34U, the yeast fitness is no more than 0.5.

For C49U G50C, the yeast fitness came to 0.815. The figure for C4A C34G A70G is no more than 0.5. For C4A C31G A45G G50C the value was 0.576.

As for C22U C24G C30G, the yeast fitness is no more than 0.5. Consider U28C G39C G44C C46U, for which the yeast fitness is no more than 0.5.

As to U3A C62A, the yeast fitness was found to be 0.727. Take G23A C27U C60G G67A: the yeast fitness came out at 0.549. For U2C G23C G51C the value was no more than 0.5; for G38A G56A, 1.02. For the variant C11A G52C G67A, the yeast fitness was no more than 0.5.

For C34G A36U C62A, the yeast fitness was no more than 0.5. The figure for U13A A40U C55U is 0.681. For C4G G17A C34A A43G the value was 0.633; for U7G U59G, 0.705; for C5G G6A C24U, 0.577. For C5A A40G C49G the value was 0.569. Consider C5G C46U G50A, for which the yeast fitness turned out to be 0.731. For C24A C29U C30U, the yeast fitness is no more than 0.5. The figure for U8G C11U G48A A69U is no more than 0.5. In the case of C5U C34A, the yeast fitness stood at 0.631.

As for C34G A37C, the yeast fitness was found to be 0.554.
